Results from the RNAGym collection of RNA variant scans (doi:10.1002/anie.201605470).

B1: Osa-1-4 twister ribozyme (parent)
chain: CCGCCUAACACUGCCAAUGCCGGUCCCAAGCCCGGAUAAAAGUGGAGGGGGCGG

Variants of: B1
Test: self-cleavage, relative activity (ratio to wild type); higher = more cleavage; co-transcriptional
How it was run: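 The 48 positions downstream of the cleavage site in a DNA template for a 54-nucleotide Oryza sativa twister ribozyme carried 97 % wild-type base and 1 % of each other base. After in vitro transcription (2 h, 37 °C) with co-transcriptional self-cleavage, the RNA was reverse-transcribed with a template-switching oligonucleotide, PCR-amplified and deep-sequenced. Relative activity is the fraction cleaved, judged by reads with or without upstream sequence and normalised to wild type.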

Variant	self-cleavage
A29U U37C	0.14
G30C G34A	0.07
G30C G34U	0.04
G30C G34C	0.04
A29G G19C	0.06
A29G G19U	0.07
A29G G19A	0.08
A29U G30C	0.02
A29U G30A	0.03
A29U G30U	0.03
A29G G35C	0.05
A29G G35U	0.16
A29G G35A	0.24
A29G U24A	0.07
A29G U24C	0.08
A29G U24G	0.02
A29U C31A	0.02
A29U C31U	0.06
A29U C31G	0.03
G30C U18A	0.05
G30C U18C	0.05
G30C U18G	0.06
G30A U18G	0.06
G30A U18C	0.04

Variant	self-cleavage
G30A U18A	0.07
G30A U43A	0.04
G30A U43C	0.02
G30A U43G	0.04
A29U G49A	0.03
A29U G49U	0.02
A29U G49C	0.04
A29G G53U	0.07
A29G G53A	0.07
A29G G53C	0.06
A29G G49A	0.05
A29G G49C	0.04
A29G G49U	0.04
A29U A46C	0.02
A29U A46G	0.04
A29U A46U	0.04
A29G U43G	0.06
A29G U43A	0.07
A29G U43C	0.08
A29U G47C	0.03
A29U G47A	0.03
A29U G47U	0.03
A29U G51A	0.06
A29U G51C	0.05

Variant	self-cleavage
A29U G51U	0.04
A29G U37C	0.28
A29G U37A	0.32
A29G U37G	0.44
A29U	0.21
G30A G34C	0.05
G30A G34U	0.04
G30A G34A	0.11
A29G G45U	0.04
A29G G45A	0.05
A29G G45C	0.03
G30U G35A	0.04
G30U G35C	0.03
G30U G35U	0.04
A29U G35U	0.09
A29U G35A	0.11
A29U G35C	0.04
G30C G42U	0.02
G30C G42A	0.04
G30C G42C	0.04
G30A G49C	0.02
G30A G49A	0.02
G30A G49U	0.03
G30A G53U	0.04

Variant	self-cleavage
G30A G53A	0.03
G30A G53C	0.03
G30A G50A	0.04
G30A G50C	0.04
G30A G50U	0.04
A29G G48C	0.04
A29G G48U	0.03
A29G G48A	0.04
G30C G48A	0.02
G30C G48C	0.02
G30C G48U	0.02
A29U C33A	0.04
A29U C33G	0.04
A29U C33U	0.08
G30U G47U	0.03
G30U G47C	0.01
G30U G47A	0.03
A29U U12A	0.08
A29U U12G	0.04
A29U U12C	0.05
G30U G48A	0.02
G30U G48C	0.02
G30U G48U	0.02
A29U A8U	0.05

Variant	self-cleavage
A29U A8G	0.11
A29U A8C	0.04
A29U G53A	0.07
A29U G53C	0.04
A29U G53U	0.06
G30A G47C	0.02
G30A G47U	0.02
G30A G47A	0.03
G30A G48A	0.01
G30A G48C	0.02
G30A G48U	0.01
A29U A40C	0.03
A29U A40U	0.06
A29U A40G	0.08
G30C G47C	0.02
G30C G47A	0.03
G30C G47U	0.03
A29U C15A	0.04
A29U C15U	0.07
A29U C15G	0.09
G30A G44U	0.04
G30A G44C	0.04
G30A G44A	0.04
A29U G50C	0.04

Variant	self-cleavage
A29U G50A	0.13
A29U G50U	0.09
G30A G42U	0.02
G30A G42A	0.04
G30A G42C	0.03
A29G G44A	0.07
A29G G44U	0.08
A29G G44C	0.16
G30C G35A	0.05
G30C G35C	0.04
G30C G35U	0.04
A29G G54A	0.15
A29G G54C	0.08
A29G G54U	0.37
A29U A36C	0.03
A29U A36G	0.24
A29U A36U	0.17
A29U C26U	0.07
A29U C26A	0.03
A29U C26G	0.05
A29U C20G	0.03
A29U C20U	0.21
A29U C20A	0.12
A29U A38C	0.08

Variant	self-cleavage
A29U A38G	0.09
A29U A38U	0.09
G30C G51A	0.05
G30C G51C	0.03
G30C G51U	0.03
A29G G42C	0.06
A29G G42U	0.04
A29G G42A	0.06
G30A U24C	0.03
G30A U24A	0.03
G30A U24G	0.01
G30C U24C	0.04
G30C U24A	0.03
G30C U24G	0.01
A29U U43A	0.06
A29U U43G	0.08
A29U U43C	0.06
G30C G49U	0.02
G30C G49A	0.02
G30C G49C	0.02
G30C U12C	0.03
G30C U12G	0.1
G30C U12A	0.06
